According to ChEMBL document CHEMBL4613300, “Pharmacophore-Based Virtual Screening for Identification of Negative Modulators of GLI1 as Potential Anticancer Agents” (ACS Med Chem Lett, 2020):
pIC50: −log10 of the molar value. Activity calls are given as the source filed them. The rule behind the calls is not given here.

Assays:
[1] = molecular target: T1, Zinc finger protein GLI1 (Mus musculus) (UniProt P47806); assay: Inhibition of GLI1 transcriptional activity in HH-responsive mouse NIH3T3 cells assessed as reduction in GLI1 protein expression at 5 uM incubated for 48 hrs in presence of SAG by Western blot analysis; format: cell-based
T1 sequence (whole entry): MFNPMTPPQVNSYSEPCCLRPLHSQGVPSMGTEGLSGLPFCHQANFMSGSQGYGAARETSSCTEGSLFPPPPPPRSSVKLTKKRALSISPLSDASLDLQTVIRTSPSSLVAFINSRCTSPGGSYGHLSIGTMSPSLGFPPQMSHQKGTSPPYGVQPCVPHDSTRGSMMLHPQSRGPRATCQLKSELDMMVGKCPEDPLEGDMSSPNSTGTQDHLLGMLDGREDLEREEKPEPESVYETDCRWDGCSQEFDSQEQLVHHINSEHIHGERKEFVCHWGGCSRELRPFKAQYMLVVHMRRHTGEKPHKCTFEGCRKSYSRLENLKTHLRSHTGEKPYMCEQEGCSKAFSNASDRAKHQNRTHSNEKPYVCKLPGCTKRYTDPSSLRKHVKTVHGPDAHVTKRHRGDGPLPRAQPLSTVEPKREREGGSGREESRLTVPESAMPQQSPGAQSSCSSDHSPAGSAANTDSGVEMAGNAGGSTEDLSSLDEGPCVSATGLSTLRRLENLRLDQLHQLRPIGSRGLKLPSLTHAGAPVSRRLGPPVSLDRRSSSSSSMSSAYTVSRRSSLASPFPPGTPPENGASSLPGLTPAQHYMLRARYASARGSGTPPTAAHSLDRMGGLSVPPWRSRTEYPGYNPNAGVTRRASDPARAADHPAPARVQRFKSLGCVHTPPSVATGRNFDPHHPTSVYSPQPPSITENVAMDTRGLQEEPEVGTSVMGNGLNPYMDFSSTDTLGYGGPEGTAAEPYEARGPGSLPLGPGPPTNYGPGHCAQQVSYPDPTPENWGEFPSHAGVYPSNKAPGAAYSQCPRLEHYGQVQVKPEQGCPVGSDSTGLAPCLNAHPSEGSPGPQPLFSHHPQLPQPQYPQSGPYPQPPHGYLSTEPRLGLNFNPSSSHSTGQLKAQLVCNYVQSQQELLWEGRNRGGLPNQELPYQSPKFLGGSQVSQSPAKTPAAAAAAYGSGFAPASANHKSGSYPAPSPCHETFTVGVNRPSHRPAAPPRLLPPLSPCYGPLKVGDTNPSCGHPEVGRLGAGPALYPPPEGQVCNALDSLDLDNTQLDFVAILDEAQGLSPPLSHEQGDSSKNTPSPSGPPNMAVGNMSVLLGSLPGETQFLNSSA
Outline: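 Murine NIH3T3 cells given 100 nM SAG plus compound (5 μM) or DMSO for 48 h. Endogenous GLI1 protein measured by Western blot with HSP90 as loading control, band quantified against SAG-treated cells.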

[2] = system: A-375; assay: Antiproliferative activity against human A375 cells assessed as reduction in cell viability incubated for 72 hrs by trypan blue or crystal violet staining based assay; format: functional; conditions: for IC50: a-375; for pIC50: Homo sapiens, A-375, 72 h, read-out: IC50
[3] = system: Daoy; assay: Antiproliferative activity against human DaOY cells assessed as reduction in cell viability incubated for 72 hrs by trypan blue or crystal violet staining based assay; format: functional; conditions: for IC50: daoy; for pIC50: Homo sapiens, Daoy, 72 h, read-out: IC50
[4] = molecular target: T1, Zinc finger protein GLI1 (Mus musculus); assay: Inhibition of GLI1 transcriptional activity in HH-responsive mouse NIH3T3 cells assessed as reduction in SAG-induced luciferase activity at 5 uM incubated for 48 hrs by luciferase reporter gene assay relative to control; format: cell-based
Outline: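 HH-responsive NIH3T3 cells carrying a GLI-dependent firefly luciferase reporter with renilla control, treated 48 h with 100 nM SAG plus compound (5 μM). Firefly/renilla ratio normalised to SAG-only cells set at 100%, reported as percent inhibition.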

[5] = molecular target: T2, Zinc finger protein GLI1 (Homo sapiens) (UniProt P08151); assay: Inhibition of GLI1 transcriptional activity in human A375 cells assessed as downregulation of HIP1 mRNA expression at 5 uM incubated for 48 hrs by qPCR analysis; format: cell-based; conditions: A-375
T2 sequence (whole entry): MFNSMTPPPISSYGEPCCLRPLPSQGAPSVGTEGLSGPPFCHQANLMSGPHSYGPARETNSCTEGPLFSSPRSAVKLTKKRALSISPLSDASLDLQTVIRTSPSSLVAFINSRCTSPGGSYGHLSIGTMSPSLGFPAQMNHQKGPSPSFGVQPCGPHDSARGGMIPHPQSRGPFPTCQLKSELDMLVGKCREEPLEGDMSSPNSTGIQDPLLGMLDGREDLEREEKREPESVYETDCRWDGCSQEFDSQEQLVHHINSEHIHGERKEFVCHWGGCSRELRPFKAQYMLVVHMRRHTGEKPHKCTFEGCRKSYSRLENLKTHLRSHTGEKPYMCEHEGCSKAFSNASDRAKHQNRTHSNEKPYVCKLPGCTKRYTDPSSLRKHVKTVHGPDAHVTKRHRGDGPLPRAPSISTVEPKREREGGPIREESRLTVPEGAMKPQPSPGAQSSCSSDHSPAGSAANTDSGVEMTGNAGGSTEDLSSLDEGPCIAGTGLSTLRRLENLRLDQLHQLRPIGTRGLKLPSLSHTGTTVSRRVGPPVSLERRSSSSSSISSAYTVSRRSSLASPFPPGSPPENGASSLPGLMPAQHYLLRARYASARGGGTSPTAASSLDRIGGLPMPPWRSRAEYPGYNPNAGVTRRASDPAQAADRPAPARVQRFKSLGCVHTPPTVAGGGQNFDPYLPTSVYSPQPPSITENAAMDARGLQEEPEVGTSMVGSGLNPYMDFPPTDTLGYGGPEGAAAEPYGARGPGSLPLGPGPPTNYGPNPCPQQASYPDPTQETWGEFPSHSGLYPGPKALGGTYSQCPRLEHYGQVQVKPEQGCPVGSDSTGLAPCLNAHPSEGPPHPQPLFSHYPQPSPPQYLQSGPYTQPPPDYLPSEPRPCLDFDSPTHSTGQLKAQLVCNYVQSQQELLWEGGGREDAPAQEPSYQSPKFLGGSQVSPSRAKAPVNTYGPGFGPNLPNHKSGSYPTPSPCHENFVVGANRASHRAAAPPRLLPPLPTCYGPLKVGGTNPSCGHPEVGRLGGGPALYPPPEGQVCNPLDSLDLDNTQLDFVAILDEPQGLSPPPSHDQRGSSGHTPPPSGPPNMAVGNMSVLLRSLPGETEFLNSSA
Outline: (§1)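 A375 cells treated with compound (5 μM) or DMSO for 48 h. mRNA measured by qPCR as gene/(mean of HPRT and EIF2α) ratio, DMSO control set to 1. Mean ± SD.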

[6] = molecular target: T2, Zinc finger protein GLI1 (Homo sapiens); assay: Inhibition of GLI1 transcriptional activity in human A375 cells assessed as downregulation of PTCH1 mRNA expression at 5 uM incubated for 48 hrs by qPCR analysis; format: cell-based; conditions: A-375; outline: as §1
[7] = molecular target: T2, Zinc finger protein GLI1 (Homo sapiens); assay: Inhibition of GLI1 transcriptional activity in human A375 cells assessed as downregulation of Cyclin D1 mRNA expression at 5 uM incubated for 48 hrs by qPCR analysis; format: cell-based; conditions: A-375; outline: as §1
[8] = molecular target: T2, Zinc finger protein GLI1 (Homo sapiens); assay: Inhibition of GLI1 transcriptional activity in human A375 cells assessed as downregulation of GLI2 mRNA expression at 5 uM incubated for 48 hrs by qPCR analysis; format: cell-based; conditions: A-375; outline: as §1
[9] = molecular target: T2, Zinc finger protein GLI1 (Homo sapiens); assay: Inhibition of GLI1 transcriptional activity in human A375 cells assessed as downregulation of GLI1 mRNA expression at 5 uM incubated for 48 hrs by qPCR analysis; format: cell-based; conditions: A-375; outline: as §1
[10] = system: MCF-10A; assay: Cytotoxicity against human MCF10A cells assessed as reduction in cell viability incubated for 72 hrs by trypan blue or crystal violet staining based assay

Structure (SMILES) | inhibition [1] | IC50 [2] | IC50 [3] | inhibition [4] [%] | pIC50 [2] | pIC50 [3] | further results
O=C(NC1CCCCC1)c1cnn2c(C(F)F)cc(C3CC3)nc12 | inactive |  |  |  |  |  | 
CCOC(=O)c1c(-c2ccccc2)csc1NC(NC(=O)c1cccc(C)c1)C(Cl)(Cl)Cl (stereo unspecified) | inactive | Not Active | Not Active |  |  |  | 
Cc1cc(C(F)F)n2ncc(C(=O)NC3CC(C)(C)Oc4ccccc43)c2n1 (stereo unspecified) | inactive | Not Active | Not Active | 0 |  |  | 
CCOC(=O)c1c(-c2ccccc2)csc1NC(NC(=O)c1cccc(Cl)c1)C(Cl)(Cl)Cl (stereo unspecified) | Active |  |  | 81 | 5.21 | 5.26 | 
COc1c(O)cc2oc3cc(O)c(CC=C(C)C)c(O)c3c(=O)c2c1CC=C(C)C [MANGOSTIN] | Active |  |  | 43 | 5.57 | 5.72 | 
CCOC(=O)c1c(-c2ccccc2)csc1NC(NC(=O)c1ccc([N+](=O)[O-])cc1)C(Cl)(Cl)Cl (stereo unspecified) | Active |  |  | 74 | 5.28 | 5.51 | 
CCOC(=O)c1c(-c2ccccc2)csc1NC(NC(=O)c1ccccc1C)C(Cl)(Cl)Cl (stereo unspecified) | inactive | Not Active | Not Active |  |  |  | 
O=C(NCCc1ccccc1)c1cnn2c(C(F)F)cc(C3CC3)nc12 | inactive |  |  |  |  |  | 
O=C(NCc1ccc2c(c1)OCO2)c1cnn2c(C(F)F)cc(C3CC3)nc12 | inactive |  |  |  |  |  | 
O=C(NC1CCCc2ccccc21)c1cnn2c(C(F)(F)F)cc(-c3ccco3)nc12 (stereo unspecified) | Active |  |  | 66 | 6.22 | 5.24 | 
CCOC(=O)c1c(-c2ccccc2)csc1NC(NC(=O)c1ccc(C)cc1)C(Cl)(Cl)Cl (stereo unspecified) | inactive | Not Active | Not Active |  |  |  | 
CC1(C)CC(NC(=O)c2cnn3c(C(F)F)cc(C4CC4)nc23)c2ccccc2O1 (stereo unspecified) | Active |  |  | 40 | 5.66 | 5.64 | inhibition [5]: Active; inhibition [6]: Active; inhibition [7]: Active; inhibition [8]: Active; inhibition [9]: Active; Activity [10]: Non-Toxic
O=C(c1cnn2c(C(F)F)cc(C3CC3)nc12)N(Cc1ccccc1)Cc1ccccc1 | inactive |  |  |  |  |  | 
O=C(NC1CCOc2ccccc21)c1cnn2c(C(F)F)cc(C3CC3)nc12 (stereo unspecified) | inactive | Not Active | Not Active |  |  |  | 
O=C(NC1CCCc2ccccc21)c1cnn2c(C(F)F)cc(C3CC3)nc12 (stereo unspecified) | Active |  |  | 54 | 5.30 | 5.12 | 
CCOC(=O)c1c(-c2ccccc2)csc1NC(NC(C)=O)C(Cl)(Cl)Cl (stereo unspecified) | inactive |  |  | 38 | 5.29 | 5.55 | 
CCOC(=O)c1c(-c2ccccc2)csc1NC(NC(=O)c1cccc2ccccc12)C(Cl)(Cl)Cl (stereo unspecified) | inactive | Not Active | Not Active | 7 |  |  | 
CCOC(=O)c1c(-c2ccccc2)csc1NC(NC(=O)c1ccco1)C(Cl)(Cl)Cl (stereo unspecified) | Active |  |  | 51 | 5.57 | 5.37 | 
CCOC(=O)c1c(-c2ccccc2)csc1NC(NC(=O)c1ccc(Br)cc1)C(Cl)(Cl)Cl (stereo unspecified) | Active |  |  | 78 | 5.70 | 5.47 | 
CCOC(=O)c1c(-c2ccccc2)csc1NC(NC(=O)c1ccccc1)C(Cl)(Cl)Cl (stereo unspecified) | Active |  |  | 40 | 4.92 | 6.05 | inhibition [5]: Active; inhibition [6]: Active; inhibition [7]: Active; inhibition [8]: Active; inhibition [9]: Active; Activity [10]: Non-Toxic
